# Assays:
# [1] = tested on: L1210; experiment: Compound was tested in vitro for cytotoxicity against L1210 leukemia cells in tumor bearing mice.; type: functional; conditions: Mus musculus, read-out: ED50 (the source's name)
# Procedure, shortened: (§1)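 Mouse L1210 cells grown in suspension in Fischer's medium with 10% horse serum, 37 °C, 5% CO2. Exponential-phase cells at 2 × 10⁴ cells/mL exposed to compound. Cell number counted against drug-free control after 24, 48 and 72 h. ED50 (concentration inhibiting growth by 50%) estimated from dose-response curves from replicate independent experiments.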
# [2] = tested on: L1210; experiment: Compound was tested in vitro for alkylating activity against L1210 leukemia cells in tumor bearing mice; type: functional, Mus musculus
# Procedure, shortened: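 4-(4-Nitrobenzyl)pyridine alkylation measured after 120 min at 37 °C, pH 6.4. Activity expressed relative to BCNU (set at 1.00). Three determinations per compound.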
# [3] = tested on: L1210; experiment: Compound was tested in vitro for carbomoylating activity against L1210 leukemia cells in tumor bearing mice; type: functional, Mus musculus
# Procedure, shortened: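 Extent of carbamoylation of 5'-amino-5'-deoxythymidine measured after incubation with nitrosourea for 6 h at 37 °C in phosphate-buffered saline. Activity expressed relative to BCNU (set at 1.00). Three determinations per compound.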
# [4] = tested on: L1210; experiment: Effect on the survival time of mice bearing L1210 leukemia at a dose of 20 mg/kg; type: functional, Mus musculus
# Procedure, shortened: (§2)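 L1210 ascites cells from 7-day growths in donor CDF1 female mice were diluted in isotonic saline, and about 10^5 cells were injected i.p. Drug was given as one i.p. injection in isotonic saline, 24 h after implantation. Groups held five or six weight-matched mice, with saline vehicle controls. T/C × 100 = treated/control survival time in dying animals; >60-day survivors counted.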
# [5] = tested on: L1210; experiment: Effect on the survival time of mice bearing L1210 leukemia at a dose of 40 mg/kg; type: functional, Mus musculus; procedure, shortened: as §2
# [6] = tested on: L1210; experiment: Effect on the survival time of mice bearing L1210 leukemia at a dose of 80 mg/kg; type: functional, Mus musculus; procedure, shortened: as §2
# [7] = tested on: L1210; experiment: Effect on the survival time of mice bearing L1210 leukemia at a dose of 40 mg/kg on 30th day; type: functional, Mus musculus
# [8] = tested on: L1210; experiment: Effect on the survival time of mice bearing L1210 leukemia at a dose of 80 mg/kg on 30th day; type: functional, Mus musculus
# [9] = tested on: L1210; experiment: Effect on the survival time of mice bearing L1210 leukemia at a dose of 20 mg/kg on 30th day; type: functional, Mus musculus
# [10] = tested on: L1210; experiment: Effect on the maximum weight loss of mice bearing L1210 leukemia at a dose of 80 mg/kg on days 9; type: functional, Mus musculus
# [11] = Half-life, determined by incubation at 37 degree celsius in PBS (pH 7.4)
# [12] = tested on: L1210; experiment: Effect on the maximum weight loss of mice bearing L1210 leukemia at a dose of 20 mg/kg; conditions: Mus musculus
# [13] = tested on: L1210; experiment: Effect on the maximum weight loss of mice bearing L1210 leukemia at a dose of 40 mg/kg on days 5-8
# [14] = tested on: L1210; experiment: Effect on the maximum weight loss of mice bearing L1210 leukemia at a dose of 80 mg/kg on days 11; type: functional, Mus musculus
# [15] = tested on: L1210; experiment: Compound was tested in vitro for cytotoxicity against L1210 leukemia cells in tumor bearing mice; type: functional; conditions: Mus musculus, read-out: ED50 (the source's name); procedure, shortened: as §1
# [16] = tested on: L1210; experiment: Effect on the maximum weight loss of mice bearing L1210 leukemia at a dose of 40 mg/kg on days 6-8
smiles,measurement,setting,value
NC1CC(n2cc(F)c(=O)[nH]c2=O)OC1CO (stereo not given),EC50,[1],15 µM
O=NN(CCCl)C(=O)N[C@@H]1CC(n2cc(F)c(=O)[nH]c2=O)O[C@@H]1CO (stereo not given in full),Activity,[2],1.78
same,Activity,[3],0.77
same,EC50,[1],2.5 µM
same,Average survival days,[4],18.7
same,Body weight,[4],26.1 g
same,T/C,[4],223%
same,Weight change,[4],4%
same,Average survival days,[5],14
same,Body weight,[5],19.5 g
same,T/C,[5],167%
same,Weight change,[5],5%
same,Average survival days,[6],9
same,Body weight,[6],20.5 g
same,T/C,[6],107%
same,Weight change,[6],4%
same,Body weight,[7],22.1 g
same,Body weight,[8],21.3 g
same,Body weight,[9],22 g
same,Max weight loss,[10],14%
same,half-life,[11],36.1 min
same,Max weight loss,[12],None
same,Max weight loss,[13],3%
O=NN(CCCl)C(=O)N[C@@H]1CC(n2ccc(=O)[nH]c2=O)O[C@@H]1CO (stereo not given in full),Activity,[2],1.65
same,Activity,[3],0.85
same,Max weight loss,[14],21%
same,Average survival days,[4],20.4
same,Body weight,[4],18.8 g
same,T/C,[4],243%
same,Weight change,[4],9%
same,Average survival days,[5],31
same,Body weight,[5],19 g
same,T/C,[5],369%
same,Weight change,[5],5%
same,Average survival days,[6],8.3
same,Body weight,[6],19.5 g
same,T/C,[6],99%
same,Weight change,[6],13%
same,Body weight,[7],22.1 g
same,Body weight,[8],20.8 g
same,EC50,[15],12.5 µM
same,Body weight,[9],22 g
same,half-life,[11],27.3 min
same,Max weight loss,[12],None
same,Max weight loss,[16],2%
Cc1cn(C2CC(NC(=O)N(CCCl)N=O)C(CO)O2)c(=O)[nH]c1=O (stereo not given),Activity,[2],2
same,Activity,[3],0.85
same,EC50,[1],1.5 µM
same,half-life,[11],37.3 min
N[C@H]1C[C@H](n2ccc(=O)[nH]c2=O)O[C@@H]1CO,EC50,[1],18 µM
O=NN(CCCl)C(=O)NCCCl [CARMUSTINE],Activity,[2],1
same,Activity,[3],1
same,EC50,[1],4 µM
same,half-life,[11],50 min
Cc1cn([C@H]2C[C@H](N)[C@@H](CO)O2)c(=O)[nH]c1=O [3-AMINO- 3-DEOXYTHYMIDINE],EC50,[1],0.8 µM
